# High-throughput results: PubChem BioAssay, Sanford-Burnham Center for Chemical Genomics
# In the library only some 0.72% were active in any assay of this set; here they are far more common.
# mIAP act: activators of mouse IAP, primary screen, biochemical, luminescence, uHTS; intestinal alkaline phosphatase [Mus musculus]; muIAP, CDP-Star luminescence, 30 min; active compounds read high; 1 = vehicle-only enzyme signal, 0 = enzyme-free wells; activation factor at 10 µM; 330,000 tested, 0.24% active;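 active = activation factor of at least 2 at 20 µM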
#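 System: mouse IAP enzyme. Reagent: CDP-Star chemiluminescent phosphatase substrate. Benchmarks: DMSO wells, no-enzyme wells. Times: 30 min enzyme-substrate-compound incubation at room temperature. Detection: luminescence from enzymatic CDP-Star hydrolysis. Doses: test compounds delivered from DMSO solution.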
# bIAP inhibitor: bovine intestinal alkaline phosphatase inhibitors, primary screen, selectivity assay for TNAP inhibitor project, biochemical, bovine IAP, CDP-star luminescence; alkaline phosphatase, intestinal [Bos taurus]; purified bovine IAP, 30 min; inhibition, % at 20 µM; 190,000 tested, under 10 active; AID 1019, 2008;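 active = over 50% inhibition of intestinal alkaline phosphatase at 20 µM in the single-dose screen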
#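 System: purified bovine intestinal alkaline phosphatase (IAP) enzyme; Input: IAP diluted 1/65,000,000 in the well; Measured by: CDP-star luminescence signal; Compound dosing: 20 µM single dose; Incubation: 30 min reaction at room temperature.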
# bIAP activator: bovine intestinal alkaline phosphatase activators, primary screen, biochemical, bovine IAP, CDP-star luminescence. alkaline phosphatase, intestinal [Bos taurus]. purified bovine IAP, 30 min; active compounds read high; fold of DMSO-control signal, blank-subtracted. activation factor at 20 µM. 200,000 tested, 0.17% active;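 active = activation factor of 2 or more at 20 µM, a signal rise over negative controls twice the positive control's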
# hIAP block: human IAP inhibitors, primary screen, biochemical, luminescence, uHTS; Intestinal-type alkaline phosphatase (Homo sapiens), P09923; purified IAP, CDP-Star luminescence, 30 min; inhibition, % at 10 µM; 330,000 tested, 0.12% active;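 active = inhibition reaching a set limit with compound at 10 µM in the primary screen, cut at about 35% in these data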
# Target sequence (P09923 whole entry, looked up): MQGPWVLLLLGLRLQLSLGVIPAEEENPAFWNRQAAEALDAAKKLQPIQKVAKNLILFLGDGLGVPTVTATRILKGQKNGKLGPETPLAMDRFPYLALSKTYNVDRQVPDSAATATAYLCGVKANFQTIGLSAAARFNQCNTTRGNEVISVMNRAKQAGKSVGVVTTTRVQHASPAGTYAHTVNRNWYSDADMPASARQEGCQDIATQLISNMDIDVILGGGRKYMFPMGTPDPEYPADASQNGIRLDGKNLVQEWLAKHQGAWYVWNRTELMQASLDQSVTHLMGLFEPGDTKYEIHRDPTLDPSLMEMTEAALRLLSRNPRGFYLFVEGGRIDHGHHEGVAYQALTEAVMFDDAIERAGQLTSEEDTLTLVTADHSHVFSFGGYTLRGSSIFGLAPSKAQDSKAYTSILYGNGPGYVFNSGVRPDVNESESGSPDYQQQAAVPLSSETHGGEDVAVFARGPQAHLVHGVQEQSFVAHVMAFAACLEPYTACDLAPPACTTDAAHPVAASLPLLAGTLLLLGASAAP
# mIAP block: inhibitors of mouse IAP, primary screen, biochemical, luminescence, uHTS. intestinal alkaline phosphatase [Mus musculus]. purified mouse IAP, CDP-Star luminescence, 30 min. inhibition, % at 10 µM. 330,000 tested, 0.2% active. AID 2806, 2010;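 active = inhibition of at least 40% at 10 µM in the primary screen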
# hIAP act: human IAP activators, primary screen, biochemical, luminescence, uHTS; Intestinal-type alkaline phosphatase (Homo sapiens), P09923; purified human IAP, CDP-Star luminescence, 30 min; active compounds read high; 1 = vehicle-only enzyme, 0 = enzyme-free background; activation factor at 10 µM; 330,000 tested, 0.16% active;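 active = activation factor of the enzyme at least 2-fold when tested at 20 µM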
# hIAP act conf: human IAP activators, confirmation, biochemical, luminescence, single concentration, uHTS hits. shares compounds with hIAP act. purified IAP, CDP-Star luminescence, 30 min; active compounds read low. activation (%Activity, negative = activation), % at 8.3 µM. 880 tested, 10% active. AID 434926, 2010;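 active = at least twofold enzyme activation in any of six single-dose repeats, which the averaged readout prints as negative percent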
# Hits are given with their value; - = inactive; . = not tested or not shown; + = active, no number.
SMILES,mIAP act,bIAP inhibitor,bIAP activator,hIAP block,mIAP block,hIAP act,hIAP act conf
Cc1ccccc1S(=O)(=O)NNC(=O)C(=O)NNc1ccccn1,-,-,-,-,-,3.1,-
Cn1c(=O)n(CCCO)c(=O)c2c1nc1n2CCCN1Cc1ccccc1,-,.,.,-,-,-,.
O=C(O)c1cccc(CSc2n[nH]c(-c3ccc(Cl)cc3Cl)n2)c1,-,-,-,40,-,-,-
COc1ccc(NC(=S)NCCC(c2ccccc2)c2ccccc2)c(OC)c1,-,-,-,-,-,-,.
Cc1ccccc1NC(=O)Cn1nc(C)n2cccc2c1=O,-,.,.,-,-,-,.
O=C(CN1C(=O)c2cccc([N+](=O)[O-])c2C1=O)OCC(=O)N1CCCCC1,-,.,.,-,-,-,.
CCOC(=O)CSc1nc2c(c(=O)[nH]c(=O)n2C)n1CCc1ccccc1,-,-,-,-,-,-,.
CC1CN(Cc2ccccc2)c2nc3c(c(=O)n(CC(N)=O)c(=O)n3C)n2C1 (stereo unspecified),-,.,.,39,-,-,-
O=C(Cc1ccccc1F)OCN1C(=O)c2ccccc2C1=O,-,.,.,-,-,-,.
COc1ccc(S(=O)(=O)N2CCN(CC(=O)c3ccc(O)c(O)c3)CC2)cc1,-,.,.,39,-,-,-
O=C(N/N=C/c1ccc(O)cc1)c1cc(C2CC2)[nH]n1,-,.,.,-,-,-,.
CC(C)CCNC(=O)C1CCN(C(=O)N(C)C)CC1,-,-,-,47,-,-,-
COc1ccc(C2c3ccc(O)cc3Oc3ncn4nc(-c5ccncc5)nc4c32)cc1OC (stereo unspecified),-,.,.,41,-,-,-
Cc1cc(C)nc(Nc2n[nH]c(COc3ccc4ccccc4c3)n2)n1,-,-,-,-,-,2,-
S=C(NCCc1ccccc1)NC1CCCCCC1,-,-,-,-,-,-,.
CC(C)Cn1c(SCC(=O)N(C)c2c(N)n(Cc3ccccc3)c(=O)[nH]c2=O)nc2ccccc21,-,.,.,-,-,-,.
Cc1nn(C)c(C(=O)NC(=S)Nc2ccccc2Br)c1Cl,-,.,.,-,-,-,.
COc1ccc(OC)c(NC(=O)CSCc2cnn(-c3ccccc3)c2-n2cccc2)c1,-,-,-,-,-,-,.
CCCCN1C(=O)/C(=C/C=C2\Oc3ccccc3N2CC)SC1=S,.,-,-,.,.,.,.
CCOC1=C/C(=C/c2c(N)n3nc(S(=O)(=O)CC)sc3nc2=O)C=CC1=O,-,-,-,37,-,-,-
CSc1ccccc1NC(=O)c1csc(C)c1,-,.,.,35,-,-,-
C=C(C)c1cccc(C(C)(C)NC(=O)NCCCN2CCCC2=O)c1,-,-,-,-,-,-,.
O=C(Nc1cccc(Cl)c1)N1CCCCCC1,-,.,.,38,-,-,-
CCc1cc(-c2n[nH]c(C)c2-c2nc3ccccc3s2)c(O)cc1OCC(=O)NN,-,-,2,-,-,2.3,-
CNc1ccc(S(=O)(=O)NCC(=O)NCCCc2ccccc2)cc1[N+](=O)[O-],-,.,.,35,-,-,-
SMILES,mIAP act,bIAP inhibitor,bIAP activator,hIAP block,mIAP block,hIAP act,hIAP act conf
O=c1c(O)c(-c2ccccc2)oc2cc(O)cc(O)c12,-,.,.,-,-,-,.
Cc1cc(C)c(C)c(S(=O)(=O)N(C)C2CCN(C)CC2)c1C,-,.,.,-,-,-,.
Cn1c(CNC(=O)CNC(=O)c2cccc(F)c2)cc(=O)n(C)c1=O,-,.,.,-,-,-,.
CN(CC(=O)Nc1ccccc1Cl)C(=O)COC(=O)c1cnccn1,-,.,.,35,-,-,-
COc1ccc(C(=O)N/C(=C\c2ccco2)C(=O)NCCCn2ccnc2)cc1,-,-,-,-,-,-,.
O=C(NCCc1ccc(Cl)cc1)c1ccc2[nH]c(=O)c(=O)[nH]c2c1,-,.,.,-,-,2,-
Cc1cc(Cl)ccc1NC(=O)C(=O)N/N=C/c1ccc2c(c1)OCO2,-,.,.,-,-,-,.
O=C(Nc1ccc(F)cc1)c1ccc2snnc2c1,-,.,.,35,-,-,-
COc1ccccc1OCc1nnc(SCC(=O)Nc2ccc(N3CCOCC3)cc2)n1C,-,.,.,-,-,-,.
CCOC(=O)c1c(-c2ccccc2)csc1NC(=O)COc1ccc2c(C)cc(=O)oc2c1,-,-,-,44,-,-,-
COc1ccc(OC)c(C(=O)NC(CC(N)=O)c2ccc(NCc3ccccn3)c([N+](=O)[O-])c2)c1 (stereo unspecified),-,.,.,-,-,-,.
CC(NC(=S)NC1CCCCC1)c1ccc(C(C)(C)C)cc1 (stereo unspecified),5.3,.,.,-,-,2.3,-
Cn1ccnc1SCc1ccc(Cl)cc1Cl,-,.,.,-,-,2.2,-
O=C1CC(c2ccc(O)cc2)Oc2cc(O)cc(O)c21 (stereo unspecified),-,-,-,-,-,-,.
COc1cccc(/C=N/NC(=O)N/N=C/c2cccc(OC)c2O)c1O,-,.,.,-,-,2.5,-
C[C@@H]1CN([C@@H](C)CO)C(=O)Cc2cc(NC(=O)Nc3ccc(C(F)(F)F)cc3)ccc2O[C@@H]1CN(C)S(=O)(=O)c1ccc(Cl)cc1,-,.,.,-,-,-,.
Cc1ccc(NC(=O)c2[nH]cnc2C(=O)NN)cc1,-,-,-,-,-,2.1,-
Cc1ccc(N/C=C/C(=O)c2ccco2)c(O)c1,-,.,.,-,-,2.2,-
Cc1ccc(NC(=O)c2ccc3snnc3c2)cc1C,-,.,.,-,-,-,.
O=C(Nc1nccs1)c1nc[nH]c1C(=O)NCc1ccccc1,-,.,.,-,-,2.4,-
C#CCOCCOCCOCCNc1nc(N2CCOCC2)nc(N2CCN(C(=O)CCCCCCCCCCNC(=O)[C@@H](CCSC)n3cc(CCO)nn3)CC2)n1,-,.,.,-,-,-,.
Cc1cccc(C(=O)OCN2C(=O)c3ccccc3C2=O)c1[N+](=O)[O-],-,.,.,42,-,-,-
O=C(CC1CCCCC1)Nc1ncn[nH]1,-,-,2.8,-,-,2,-
CC(C)(C)c1ccc(/C=N/NC(=S)Nc2cccnc2)cc1,-,-,-,-,-,-,.
CC(C)[C@@]1(c2ccc(Cl)cc2)ON(c2ccccc2C(F)(F)F)C1=O,-,.,.,-,-,-,.
